The values below come from ChEMBL document CHEMBL1137753, “Insecticidal heterolignans--tubuline polymerization inhibitors with activity against chewing pests” (Bioorg Med Chem, 2009).

What all share (assay type): functional, organism-based
The subject of assay [1] is Spodoptera frugiperda. In words: Insecticidal activity against Spodoptera frugiperda larvae in disk of maize leaf at 100 g/ha treated as spray. An outline of the steps: (§1)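 The same acetone/DMF/emulsifier formulation, diluted in emulsifier-containing water, was sprayed onto maize leaf disks. Dried disks were infested with fall armyworm larvae and mortality was assessed after a set time. "+" denotes ≥80% larvae killed; n.a. denotes no larvae killed.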

Assay [2] relates to Phaedon cochleariae. In words: Insecticidal activity against Phaedon cochleariae larvae in disk of Chinese cabbage leaf at 100 g/ha treated as spray. The method in brief: (§2)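 This was sprayed on Chinese cabbage leaf disks. Once dry, disks were infested with mustard beetle larvae and mortality was scored after a set time. "+" denotes ≥80% larvae killed; n.a. denotes none killed.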

The subject of assay [3] is Phaedon cochleariae. In words: Insecticidal activity against Phaedon cochleariae larvae in disk of Chinese cabbage leaf treated as spray.
Assay [4] has as its system Spodoptera frugiperda. Nature of the assay: Insecticidal activity against Spodoptera frugiperda larvae in disk of maize leaf at 500 g/ha treated as spray. The method in brief:
as §1

Assay [5] concerns Phaedon cochleariae. In words: Insecticidal activity against Phaedon cochleariae larvae in disk of Chinese cabbage leaf at 500 g/ha treated as spray. The method in brief: as §2
Assay [6] relates to Spodoptera frugiperda. Nature of the assay: Insecticidal activity against Spodoptera frugiperda larvae in disk of maize leaf treated as spray.

Calls of active or inactive are those of the source. Unless noted, the rule behind the calls is not given here.

On to `CCOc1cccc(C2C3=C(COC3=O)Nc3cc4c(cc32)OCO4)c1` (stereo not given), for which the outcome with Spodoptera frugiperda [1] and in the assay with Phaedon cochleariae [2] was Active.

For `CC(C)Oc1cccc(C2C3=C(COC3=O)Nc3cc4c(cc32)OCO4)c1` (stereo not given), the result with Phaedon cochleariae [3] was inactive. For the same molecule, the outcome with Spodoptera frugiperda [4] was Active. In the case of `COc1cc(C2C3=C(COC3=O)Nc3cc4c(cc32)OCO4)ccc1F` (stereo not given), the outcome in the assay on Spodoptera frugiperda [1] and in the assay with Phaedon cochleariae [5] was Active. On to `CC1(C)OC(=O)C2=C1Nc1cc3c(cc1C2c1cccc(Cl)c1)OCO3` (stereo not given), for which, in the assay on Phaedon cochleariae [5], the outcome was Active. Also, the result in the assay on Spodoptera frugiperda [6] was inactive.

For `O=C1OCC2=C1C(c1cccc(OC(F)(F)F)c1)c1cc3c(cc1N2)OCO3` (stereo not given), the outcome with Phaedon cochleariae [2] was Active. On to `O=C1OCC2=C1C(c1cccc(C(F)(F)F)c1)c1cc3c(cc1N2)OCO3` (stereo not given), for which the outcome with Spodoptera frugiperda [1] and in the assay on Phaedon cochleariae [2] was Active. For the molecule `CCOc1cc2c(cc1C)C(c1cc(OC)cc(OC)c1)C1=C(COC1=O)N2` (stereo not given), the result in the assay on Phaedon cochleariae [2] was Active. Also, in the assay on Spodoptera frugiperda [6], the result was inactive.

Consider `CC1(C)COS(=O)(=O)C2=C1Nc1cc3c(cc1C2c1cccc(Cl)c1)OCO3` (stereo not given), for which, in the assay on Phaedon cochleariae [5], the outcome was Active. In the assay with Spodoptera frugiperda [6], the outcome was inactive. For `Cc1cc(C)cc(C2C3=C(COC3=O)Nc3cc4c(cc32)OCO4)c1` (stereo not given), in the assay with Phaedon cochleariae [2], the result was Active. With `O=C1OC2(CCCC2)C2=C1C(c1cccc(Cl)c1)c1cc3c(cc1N2)OCO3` (stereo not given), the result in the assay with Phaedon cochleariae [5] was Active. The outcome in the assay with Spodoptera frugiperda [6] was inactive. In the case of `COc1cc(OC)cc(C2C3=C(COC3=O)Nc3cc4c(cc32)OCCO4)c1` (stereo not given), the result with Spodoptera frugiperda [1] and with Phaedon cochleariae [5] was Active. Regarding `Cc1cccc(C2C3=C(COC3=O)Nc3cc4c(cc32)OCO4)c1` (stereo not given), the outcome with Phaedon cochleariae [3] was inactive. In addition, the result in the assay on Spodoptera frugiperda [1] was Active. On to `O=C1OCC2=C1C(c1ccc(F)c(Br)c1)c1cc3c(cc1N2)OCO3` (stereo not given), for which the outcome with Phaedon cochleariae [5] was Active.

With `COc1c(Cl)cc(C2C3=C(COC3=O)Nc3cc4c(cc32)OCO4)cc1Cl` (stereo not given), the result with Spodoptera frugiperda [1] and with Phaedon cochleariae [2] was Active. `CC1(C)NC(=O)C2=C1Nc1cc3c(cc1C2c1cccc(Cl)c1)OCO3` (stereo not given): in the assay on Phaedon cochleariae [5], the result was Active. For the same molecule, in the assay with Spodoptera frugiperda [6], the result was inactive. `O=C1OCC2=C1C(c1cc(Cl)cc(Cl)c1)c1cc3c(cc1N2)OCO3` (stereo not given): in the assay with Phaedon cochleariae [2], the result was Active. `COc1cc(C2C3=C(CNC3=O)Nc3cc4c(cc32)OCO4)cc(OC)c1OC` (stereo not given): the result in the assay with Phaedon cochleariae [5] was Active. The outcome in the assay on Spodoptera frugiperda [6] was inactive. For `CC1(C)OS(=O)(=O)C2=C1Nc1cc3c(cc1C2c1cccc(Cl)c1)OCO3` (stereo not given), in that order: “Active” and “inactive”. In the case of `COc1cc(C2C3=C(COC3=O)Nc3cc4c(cc32)OCO4)cc(O)c1OC` (stereo not given), the result in the assay with Phaedon cochleariae [2] was Active. The result in the assay on Spodoptera frugiperda [6] was inactive. For `O=C1OCC2=C1C(c1cncc(Br)c1)c1cc3c(cc1N2)OCO3` (stereo not given), the result in the assay with Phaedon cochleariae [3] was inactive. Moreover, in the assay on Spodoptera frugiperda [1], the outcome was Active. Regarding `O=C1NCC2=C1C(c1cccc(Cl)c1)c1cc3c(cc1N2)OCO3` (stereo not given), the outcome with Spodoptera frugiperda [1] and with Phaedon cochleariae [5] was Active. Turning to `O=C1OCC2=C1C(c1cccc(Cl)c1)c1cc3c(cc1N2)OCO3` (stereo not given), the outcome in the assay with Spodoptera frugiperda [1] and with Phaedon cochleariae [5] was Active. With `COc1cc(OC)cc(C2C3=C(COC3=O)Nc3cc4c(cc32)OCCCO4)c1` (stereo not given), the result in the assay with Spodoptera frugiperda [1] and in the assay with Phaedon cochleariae [5] was Active. As for `COc1cc(C2C3=C(COC3=O)Oc3cc4c(cc32)OCO4)cc(Br)c1OC` (stereo not given), the outcome with Phaedon cochleariae [5] was Active. In addition, the outcome in the assay on Spodoptera frugiperda [6] was inactive. Take `COc1cc(C2C3=C(COC3=O)Nc3cc4c(cc32)OCO4)cc(SC)c1OC` (stereo not given): the outcome with Phaedon cochleariae [2] was Active. The result with Spodoptera frugiperda [6] was inactive. Regarding `O=C1OCC2=C1C(c1cc(F)cc(F)c1)c1cc3c(cc1N2)OCO3` (stereo not given), the result in the assay with Phaedon cochleariae [2] was Active.

As for `O=C1OCC2=C1C(c1cccc(OC(F)(F)C(F)F)c1)c1cc3c(cc1N2)OCO3` (stereo not given), the outcome with Spodoptera frugiperda [1] and in the assay on Phaedon cochleariae [2] was Active.

With `COc1cc(C2C3=C(COC3=O)Nc3cc4c(cc32)OCO4)cc(Br)c1OC` (stereo not given), the result in the assay with Phaedon cochleariae [2] was Active. In addition, in the assay with Spodoptera frugiperda [6], the result was inactive.

For `COc1cc(OC)cc(C2C3=C(COC3=O)Nc3cc(OC4CC4)ccc32)c1` (stereo not given), the outcome with Spodoptera frugiperda [1] and in the assay with Phaedon cochleariae [5] was Active. On to `O=C1OCC2=C1C(c1cccc(Br)c1)c1cc3c(cc1N2)OCO3` (stereo not given), for which the outcome in the assay on Phaedon cochleariae [2] was Active. Consider `COc1cc(OC)cc(C2C3=C(CNC3=O)Nc3cc4c(cc32)OCO4)c1` (stereo not given), for which the outcome in the assay with Phaedon cochleariae [5] was Active. Further, the outcome in the assay on Spodoptera frugiperda [6] was inactive. As to `COc1cc(C2C3=C(COC3=O)Cc3cc4c(cc32)OCO4)cc(OC)c1OC` (stereo not given), in the assay on Phaedon cochleariae [2], the result was Active. In the assay on Spodoptera frugiperda [6], the result was inactive. Regarding `COc1cc(OC)cc(C2C3=C(COC3=O)Nc3c2ccc(C)c3C)c1` (stereo not given), the outcome in the assay on Spodoptera frugiperda [1] and with Phaedon cochleariae [2] was Active. Take `COc1cc(OC)cc(C2C3=C(COC3=O)N(C)c3cc(OC)ccc32)c1` (stereo not given): the outcome in the assay on Phaedon cochleariae [3] was inactive. The result with Spodoptera frugiperda [1] was Active.

Consider `COc1cc(C2C3=C(CN(C(=O)OC(C)(C)C)C3=O)Nc3cc4c(cc32)OCO4)cc(OC)c1OC` (stereo not given), for which the result with Phaedon cochleariae [3] and in the assay on Spodoptera frugiperda [6] was inactive. With `COc1cc(OC)cc(C2C3=C(COC3=O)Nc3cc(C)ccc32)c1` (stereo not given), the outcome in the assay on Phaedon cochleariae [5] was Active.

Take `O=C1OCC2=C1C(c1cccc(OC(F)F)c1)c1cc3c(cc1O2)OCO3` (stereo not given): the outcome in the assay with Phaedon cochleariae [3] and in the assay on Spodoptera frugiperda [6] was inactive. For the molecule `COc1cc(OC)cc(C2C3=C(COC3=O)Nc3cc(O)ccc32)c1` (stereo not given), the outcome in the assay on Phaedon cochleariae [3] and with Spodoptera frugiperda [6] was inactive.

For the molecule `CC1(c2cccc(Cl)c2)C2=C(COC2=O)Nc2ccc(Cl)cc21` (stereo not given), the outcome in the assay on Phaedon cochleariae [3] and with Spodoptera frugiperda [6] was inactive. Regarding `O=C1OCC2=C1C(c1cc(Cl)ccc1Cl)c1cc3c(cc1N2)OCO3` (stereo not given), the result in the assay on Phaedon cochleariae [3] and in the assay on Spodoptera frugiperda [6] was inactive.

Take `COc1cccc(C2C3=C(O)OCC3=Nc3cc4c(cc32)OCO4)c1` (stereo not given): in the assay on Phaedon cochleariae [3], the outcome was inactive. The outcome in the assay on Spodoptera frugiperda [1] was Active. On to `CCOc1cc2c(cc1OCC)C(c1cc(OC)cc(OC)c1)C1=C(COC1=O)N2` (stereo not given), for which the outcome with Phaedon cochleariae [3] and with Spodoptera frugiperda [6] was inactive.

For `COc1cc(OC)cc(C2C3=C(Nc4cc5c(cc42)OCO5)C(C)(C)COC3=O)c1` (stereo not given), the outcome in the assay on Phaedon cochleariae [3] and in the assay on Spodoptera frugiperda [6] was inactive.

As for `COc1cc(C2C3=C(COC3=O)Nc3cc(Cl)ccc32)cc(OC)c1OC` (stereo not given), the outcome in the assay with Phaedon cochleariae [3] and in the assay with Spodoptera frugiperda [6] was inactive.

As for `COc1ccc2c(c1)OC1=C(C(=O)OC1)C2c1cccc(Cl)c1` (stereo not given), the outcome in the assay with Phaedon cochleariae [3] and with Spodoptera frugiperda [6] was inactive. In the case of `CC1CC2=C(C(=O)O1)C(c1cccc(Cl)c1)c1cc3c(cc1N2)OCO3` (stereo not given), the outcome in the assay on Spodoptera frugiperda [1] and with Phaedon cochleariae [2] was Active. `COc1cc(OC)cc(C2C3=C(CCCC3=O)Nc3cc4c(cc32)OCO4)c1` (stereo not given): the result with Phaedon cochleariae [3] and in the assay on Spodoptera frugiperda [6] was inactive. As for `COc1cc(OC)cc(C2C3=C(CCC3=O)Nc3cc4c(cc32)OCO4)c1` (stereo not given), the outcome with Spodoptera frugiperda [1] and with Phaedon cochleariae [5] was Active. On to `COc1cc(OC)cc(C2C3=C(COC3=O)Nc3cc(SC)ccc32)c1` (stereo not given), for which the result in the assay on Spodoptera frugiperda [1] and with Phaedon cochleariae [5] was Active. On to `COc1cc(OC)cc(C2C3=C(Nc4cc5c(cc42)OCO5)C(C)(C)ON(C)C3=O)c1` (stereo not given), for which the outcome in the assay with Phaedon cochleariae [3] and in the assay on Spodoptera frugiperda [6] was inactive.

Turning to `COc1ccc(C2C3=C(O)OCC3=Nc3cc4c(cc32)OCO4)cc1` (stereo not given), the outcome in the assay with Phaedon cochleariae [3] and in the assay on Spodoptera frugiperda [6] was inactive. As to `O=C1OCC2=C1C(c1cccc(F)c1)c1cc3c(cc1N2)OCO3` (stereo not given), the outcome with Phaedon cochleariae [2] was Active.

`N#CCOc1cccc(C2C3=C(COC3=O)Nc3cc4c(cc32)OCO4)c1` (stereo not given): the result in the assay with Spodoptera frugiperda [1] and in the assay with Phaedon cochleariae [5] was Active. With `O=C1OCC2=C1C(c1ccc3c(c1)OC(F)(F)O3)c1cc3c(cc1N2)OCO3` (stereo not given), the outcome in the assay with Phaedon cochleariae [3] and with Spodoptera frugiperda [6] was inactive. Turning to `O=C1OCC2=C1C(c1cc(Br)cc(Br)c1)c1cc3c(cc1N2)OCO3` (stereo not given), the result in the assay with Phaedon cochleariae [3] was inactive. Moreover, in the assay with Spodoptera frugiperda [1], the result was Active.

With `COc1cc(OC)cc(C2C3=C(COC3=O)Nc3cc4c(cc32)OC(F)(F)O4)c1` (stereo not given), the outcome in the assay on Phaedon cochleariae [5] was Active. Also, the outcome with Spodoptera frugiperda [6] was inactive. Take `O=C1OCC2=C1C(c1ccc(F)c(Cl)c1)c1cc3c(cc1N2)OCO3` (stereo not given): the result in the assay with Phaedon cochleariae [3] was inactive. For the same molecule, in the assay with Spodoptera frugiperda [1], the result was Active.

`COc1cc(C2C3=C(COC3=O)Nc3cc4c(cc32)OCO4)cc2c1OCO2` (stereo not given): the result with Spodoptera frugiperda [4] was Active. On to `COc1cc(C2C3=C(COC3=O)Nc3cc4c(cc32)OC(F)(F)O4)cc(OC)c1OC` (stereo not given), for which the result in the assay on Phaedon cochleariae [2] was Active. In addition, the result in the assay with Spodoptera frugiperda [6] was inactive. As for `COc1cccc(C2C3=C(COC3=O)Nc3cc4c(cc32)OCO4)c1OC` (stereo not given), the result in the assay on Phaedon cochleariae [3] and in the assay on Spodoptera frugiperda [6] was inactive. Turning to `COc1cc(OC)cc(C2C3=C(COC3=O)Nc3ccc(OC(C)C)cc32)c1` (stereo not given), the result in the assay on Phaedon cochleariae [3] and with Spodoptera frugiperda [6] was inactive. `Cc1ccc2c(c1)N(C)C1=C(C(=O)OC1)C2c1ccc(Cl)cc1` (stereo not given): the outcome with Phaedon cochleariae [3] and in the assay on Spodoptera frugiperda [6] was inactive.
